Data as given in publication PMC2989669 (Bioorganic & medicinal chemistry letters, 2010).
One block for each compound: values may come before it.

Legend:
MIF-CD74 binding = biological target: T1, MIF-CD74 binding (Homo sapiens, UniProt P14174); assay: MIF-CD74 binding assay; conditions: for IC50 or max % inhib CD74 (result in words): MIF-CD74 binding assay
T1 sequence (P14174 2-115 limits assumed): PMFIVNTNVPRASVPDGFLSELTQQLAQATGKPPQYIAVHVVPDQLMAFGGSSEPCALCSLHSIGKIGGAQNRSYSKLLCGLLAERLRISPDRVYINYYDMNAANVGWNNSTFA

human MIF = biological target: T2, human MIF (Homo sapiens, UniProt P14174); assay: MIF tautomerase assay using 4-hydroxyphenylpyruvate; type: biochemical; conditions: for IC50 or max % inhib 4-HPP (result in words): tautomerase assay
T2 sequence (P14174 2-115 limits assumed): T1 sequence (P14174 2-115 limits assumed)
Summary of the method: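 Recombinant human MIF; tautomerase activity measured with 4-hydroxyphenylpyruvate (4-HPP) as substrate. Test compounds were run from 1 nM to 1 mM. IC50 was reported. Where inhibition plateaued below 50%, the maximum percent inhibition was reported instead.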

[1] = test system: MIF-dependent ERK1/2 phosphorylation; assay: MIF-dependent ERK1/2 phosphorylation in human fibroblasts; type: cell-based; conditions: human primary fibroblasts, MIF […] trimer, compound 8 nM, 30 min
MIF tautomerase = conditions: cited from earlier work

- IC50 (MIF-CD74 binding): > 1 mM
Compound: Oc1ccc(-c2cn(Cc3ccccc3)nn2)cc1 [3a]

- IC50 (MIF-CD74 binding): > 1 mM
Compound: Cc1ccccc1Cn1cc(-c2ccc(O)cc2)nn1 [3b]

- IC50 (MIF-CD74 binding): > 1 mM
Compound: Cc1cccc(Cn2cc(-c3ccc(O)cc3)nn2)c1 [3c]

- IC50 or max % inhib 4-HPP (result in words) (human MIF): Agon
- IC50 or max % inhib CD74 (result in words) (MIF-CD74 binding): Agon
Compound: COc1ccccc1Cn1cc(-c2ccc(O)cc2)nn1 [3d]
- effect on MIF-dependent ERK1/2 phosphorylation [1]: enhances ERK1/2 phosphorylation

- IC50 (MIF-CD74 binding): > 1 mM
Compound: COc1ccc(Cn2cc(-c3ccc(O)cc3)nn2)cc1 [3f]

- IC50 (human MIF): ~1 µM
- IC50 (MIF-CD74 binding): ~0.001 mM
Compound: COc1cccc(Cn2cc(-c3ccc(O)cc3)nn2)c1OC [3g]
- effect on MIF-dependent ERK1/2 phosphorylation [1]: strongly inhibits

- IC50 (human MIF): ~1 µM
- IC50 (MIF-CD74 binding): ~0.001 mM
Compound: COC(=O)c1cccc(Cn2cc(-c3ccc(O)cc3)nn2)c1 [3h]

- IC50 (MIF-CD74 binding): > 1 mM
Compound: O=C(O)c1cccc(Cn2cc(-c3ccc(O)cc3)nn2)c1 [3i]

- IC50 (human MIF): > 1000 µM
- IC50 (MIF-CD74 binding): > 1 mM
Compound: Oc1ccc(-n2cc(Cc3cccc(O)c3)nn2)cc1 [4d]

- IC50 (MIF-CD74 binding): > 1 mM
Compound: COc1cccc(Cc2cn(-c3ccc(O)cc3)nn2)c1OC [4i]

- IC50 or max % inhib 4-HPP (result in words) (human MIF): Agon
- IC50 or max % inhib CD74 (result in words) (MIF-CD74 binding): Agon
Compound: Oc1ccc(-n2cc(-c3cccnc3)nn2)cc1 [5a]
- effect on MIF-dependent ERK1/2 phosphorylation [1]: enhances ERK1/2 phosphorylation

- IC50 (MIF-CD74 binding): > 1 mM
Compound: Oc1ccc(-n2cc(-c3cccc4ccccc34)nn2)cc1 [5b]

- IC50 or max % inhib 4-HPP (result in words) (human MIF): Agon
- IC50 or max % inhib CD74 (result in words) (MIF-CD74 binding): Agon
Compound: Oc1ccc(-n2cc(-c3cncc4ccccc34)nn2)cc1 [5c]
- effect on MIF-dependent ERK1/2 phosphorylation [1]: enhances ERK1/2 phosphorylation

Compound: CCOC(=O)c1cc2ccc(O)cc2oc1=O [compound 1]
- tautomerase inhibition (reported potency) (MIF tautomerase): 7 µM

Compound: COC(=O)CC1CC(c2ccc(O)cc2)=NO1 (stereo not shown) [compound 2]
- tautomerase inhibition (reported potency) (MIF tautomerase): 7 µM
